In ChEMBL document CHEMBL3734650, “Synthesis and activity of novel 16-dehydropregnenolone acetate derivatives as inhibitors of type 1 5α-reductase and on cancer cell line SK-LU-1” (Bioorg Med Chem, 2015):
pIC50: −log10 of the molar value. The source made the active and inactive calls. The calls are words filed in the database; no cut-off is given here.

How the values were obtained:
[1] = biological target: T1, 3-oxo-5-alpha-steroid 4-dehydrogenase 1 (Rattus norvegicus, UniProt P24008); assay: Inhibition of rat liver type 1 5alpha-reductase assessed as transformation of testosterone to dihydrotestosterone; conditions: for pIC50: read-out: IC50
T1 sequence (P24008 whole entry): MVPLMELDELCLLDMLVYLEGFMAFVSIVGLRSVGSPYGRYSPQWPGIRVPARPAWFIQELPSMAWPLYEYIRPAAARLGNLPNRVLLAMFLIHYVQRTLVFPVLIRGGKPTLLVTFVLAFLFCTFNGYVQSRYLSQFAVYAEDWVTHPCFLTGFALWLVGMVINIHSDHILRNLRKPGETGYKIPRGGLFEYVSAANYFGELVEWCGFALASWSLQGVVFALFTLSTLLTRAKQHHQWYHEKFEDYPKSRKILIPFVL
Procedure, shortened: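 Enzyme source: liver microsomes from overnight-fasted adult rats (8-month, 500 g), prepared in buffer A (20 mM sodium phosphate pH 6.5, 0.32 M sucrose, 0.1 mM DTT) at 4 °C, resuspended at 20 mg protein/mL. Inhibitors at 1 × 10⁻¹⁰ to 10⁻⁴ M. Radiolabelled T→DHT conversion quantified from TLC-plate radioactivity. IC50 taken from inhibition curves.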

Syrian golden hamster [2] = assay: Increase of diameter of pigmented spot of flank organs in gonadectomized golden hamster at 2 mg/kg, sc qd for 6 days co-administered with 1 mg/kg of testosterone (reference value: 2.03 +/- 0.63 millimeter); type: functional, Mesocricetus auratus
MCF7 = assay: Cytotoxicity against human MCF7 cells as growth inhibition at 50 uM; type: functional; conditions: for inhibition of growth at 50 µM: read-out: GI
Procedure, shortened: (§1)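 Growth inhibition calculated from absorbance as 100 − (sample absorbance / vehicle absorbance × 100).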

[3] = biological target: T2, 3-oxo-5-alpha-steroid 4-dehydrogenase 2 (Homo sapiens, UniProt P31213); assay: Inhibition of human prostate type 2 5alpha-reductase assessed as transformation of testosterone to dihydrotestosterone; type: tissue-based, Prostate gland; conditions: for pIC50: read-out: IC50
T2 sequence (P31213 whole entry): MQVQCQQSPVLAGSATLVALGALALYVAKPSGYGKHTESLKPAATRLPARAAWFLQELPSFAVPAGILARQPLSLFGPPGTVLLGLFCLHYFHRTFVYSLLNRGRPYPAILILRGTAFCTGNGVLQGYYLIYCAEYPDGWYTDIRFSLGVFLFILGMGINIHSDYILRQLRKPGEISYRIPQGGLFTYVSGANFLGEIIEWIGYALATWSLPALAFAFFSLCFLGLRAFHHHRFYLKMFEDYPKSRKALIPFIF
Procedure, shortened: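 Enzyme source: normal prostate from a person, homogenized in buffer A (20 mM sodium phosphate pH 6.5, 0.32 M sucrose, 0.1 mM DTT), pelleted at 1500 × g, resuspended at 5 mg protein/mL. Inhibitors at 1 × 10⁻¹⁰ to 10⁻⁴ M. Radiolabelled T→DHT conversion quantified by TLC lane radioactivity against total plate radioactivity. IC50 taken from inhibition curves.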

Syrian golden hamster [4] = assay: Increase of seminal vesicles weight in gonadectomized golden hamster at 2 mg/kg, sc qd for 6 days co-administered with 1 mg/kg of testosterone (reference value: 96.11 +/- 12.5 mg); type: functional, Mesocricetus auratus
Androgen receptor = biological target: T3, Androgen receptor (Rattus norvegicus, UniProt P15207); assay: Displacement of [3H}-MIB from rat prostate cytosol androgen receptor assessed as relative binding affinity
T3 sequence (P15207 whole entry): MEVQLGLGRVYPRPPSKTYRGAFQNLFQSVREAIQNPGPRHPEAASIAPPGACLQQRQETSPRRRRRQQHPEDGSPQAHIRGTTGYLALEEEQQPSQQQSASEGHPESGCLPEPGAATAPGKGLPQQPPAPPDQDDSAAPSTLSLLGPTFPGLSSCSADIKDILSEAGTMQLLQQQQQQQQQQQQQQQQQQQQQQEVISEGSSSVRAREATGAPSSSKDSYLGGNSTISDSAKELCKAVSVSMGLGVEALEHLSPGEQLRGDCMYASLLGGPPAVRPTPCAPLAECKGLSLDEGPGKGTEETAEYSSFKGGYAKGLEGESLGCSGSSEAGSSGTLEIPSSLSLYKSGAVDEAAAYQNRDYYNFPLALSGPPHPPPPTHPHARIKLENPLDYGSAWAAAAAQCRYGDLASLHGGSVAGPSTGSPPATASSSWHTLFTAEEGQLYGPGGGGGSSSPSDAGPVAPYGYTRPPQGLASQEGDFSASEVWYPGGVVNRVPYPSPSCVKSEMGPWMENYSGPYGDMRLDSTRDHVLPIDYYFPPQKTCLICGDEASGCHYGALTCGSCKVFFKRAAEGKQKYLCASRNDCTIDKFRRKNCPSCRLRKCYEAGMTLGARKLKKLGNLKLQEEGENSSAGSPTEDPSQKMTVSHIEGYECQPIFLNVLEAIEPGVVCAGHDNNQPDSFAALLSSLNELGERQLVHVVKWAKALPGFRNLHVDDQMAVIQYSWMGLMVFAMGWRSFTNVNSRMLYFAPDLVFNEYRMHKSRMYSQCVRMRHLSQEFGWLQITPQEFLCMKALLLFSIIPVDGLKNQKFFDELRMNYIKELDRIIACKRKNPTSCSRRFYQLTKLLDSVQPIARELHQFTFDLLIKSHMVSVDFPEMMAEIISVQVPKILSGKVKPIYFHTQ

PC-3 = assay: (§2) Cytotoxicity against human PC3 cells assessed as growth inhibition at 50 uM; type: functional; procedure, shortened: as §1
SK-LU-1 = assay: (§3) Cytotoxicity against human SKLU1 cells as growth inhibition at 50 uM; type: functional; procedure, shortened: as §1
Syrian golden hamster [5] = assay: Increase of prostate weight in gonadectomized golden hamster at 2 mg/kg, sc qd for 6 days co-administered with 1 mg/kg of testosterone (reference value: 50.4 +/- 9.9 mg); type: functional, Mesocricetus auratus, Prostate gland
[6] = as §2; type: functional; conditions: PC-3, read-out: GI; procedure, shortened: as §1
[7] = as §3; type: functional; conditions: SK-LU-1, read-out: GI; procedure, shortened: as §1
Syrian golden hamster [8] = assay: Increase of prostate weight in gonadectomized golden hamster at 1 mg/kg, sc qd for 6 days co-administered with 1 mg/kg of testosterone (reference value: 50.4 +/- 9.9 mg); type: functional, Mesocricetus auratus, Prostate gland
Syrian golden hamster [9] = assay: Increase of diameter of pigmented spot of flank organs in gonadectomized golden hamster at 1 mg/kg, sc qd for 6 days co-administered with 1 mg/kg of testosterone (reference value: 2.03 +/- 0.63 millimeter); type: functional, Mesocricetus auratus
Syrian golden hamster [10] = assay: Increase of seminal vesicles weight in gonadectomized golden hamster at 1 mg/kg, sc qd for 6 days co-administered with 1 mg/kg of testosterone (reference value: 96.11 +/- 12.5 mg); type: functional, Mesocricetus auratus
Syrian golden hamster [11] = assay: Increase of seminal vesicles weight in gonadectomized golden hamster at 1 mg/kg, sc qd for 6 days (reference value: 96.11 +/- 12.5 mg); type: functional, Mesocricetus auratus
Syrian golden hamster [12] = assay: Increase of diameter of pigmented spot of flank organs in gonadectomized golden hamster at 1 mg/kg, sc qd for 6 days (reference value: 2.03 +/- 0.63 millimeter); type: functional, Mesocricetus auratus
Syrian golden hamster [13] = assay: Increase of prostate weight in gonadectomized golden hamster at 1 mg/kg, sc qd for 6 days (reference value: 50.4 +/- 9.9 mg); type: functional, Mesocricetus auratus, Prostate gland

| SMILES | IC50 [1] | Activity (Syrian golden hamster [2]) [mm] | growth inhibition (GI) (MCF7) | IC50 [3] | Activity (Syrian golden hamster [4]) [mg] | IC50 (Androgen receptor) | growth inhibition (GI) (PC-3) | growth inhibition (GI) (SK-LU-1) | Activity (Syrian golden hamster [5]) [mg] | pIC50 [1] | inhibition of growth at 50 µM (MCF7) [%] | inhibition of growth at 50 µM [6] [%] | inhibition of growth at 50 µM [7] [%] | Activity (Syrian golden hamster [8]) [mg] | Activity (Syrian golden hamster [9]) [mm] | Activity (Syrian golden hamster [10]) [mg] | pIC50 [3] | Activity (Syrian golden hamster [11]) [mg] | Activity (Syrian golden hamster [12]) [mm] | Activity (Syrian golden hamster [13]) [mg] |
| --- | --- | --- | --- | --- | --- | --- | --- | --- | --- | --- | --- | --- | --- | --- | --- | --- | --- | --- | --- | --- |
| C[C@]12CC[C@H](OC(=O)C3CCCC3)CC1=CC[C@@H]1[C@@H]2CC[C@]2(C)C(C(=O)Cn3cncn3)=CC[C@@H]12 | Not Active | 2.8 | inactive | Not Active | 120 | Not Active | inactive | inactive | 97 | – | – | – | – | – | – | – | – | – | – | – |
| CCCCCC(=O)O[C@H]1CC[C@@]2(C)C(=CC[C@@H]3[C@@H]2CC[C@]2(C)C(C(=O)Cn4cncn4)=CC[C@@H]32)C1 | – | 2.8 | – | Not Active | 200 | Not Active | – | – | 86.9 | 4.00 | 14.4 | 16.9 | 6.4 | – | – | – | – | – | – | – |
| C[C@]12CC[C@H](OC(=O)C3CCCCCC3)CC1=CC[C@@H]1[C@@H]2CC[C@]2(C)C(C(=O)Cn3cncn3)=CC[C@@H]12 | Not Active | 4.45 | inactive | – | 203.98 | Not Active | inactive | inactive | 78.2 | – | – | – | – | – | – | – | – | – | – | – |
| CC(C)(C)NC(=O)[C@H]1CC[C@H]2[C@@H]3CC[C@H]4NC(=O)C=C[C@]4(C)[C@H]3CC[C@]12C [FINASTERIDE] | – | – | inactive | – | – | – | inactive | inactive | – | – | – | – | – | 69.6 | 3.57 | 161.4 | – | – | – | – |
| C[C@]12CC[C@H](OC(=O)C3CC3)CC1=CC[C@@H]1[C@@H]2CC[C@]2(C)C(C(=O)Cn3cncn3)=CC[C@@H]12 | Not Active | 2.88 | inactive | – | 180.3 | Not Active | inactive | inactive | 107.48 | – | – | – | – | – | – | – | 3.93 | – | – | – |
| CCCCC(=O)O[C@H]1CC[C@@]2(C)C(=CC[C@@H]3[C@@H]2CC[C@]2(C)C(C(=O)Cn4cncn4)=CC[C@@H]32)C1 | – | 3.71 | – | Not Active | 180.03 | Not Active | – | – | 82.3 | 6.49 | 38.5 | 38.2 | 20.2 | – | – | – | – | – | – | – |
| CC(=O)O[C@H]1CC[C@@]2(C)C(=CC[C@@H]3[C@@H]2CC[C@]2(C)C(C(=O)Cn4cncn4)=CC[C@@H]32)C1 | Not Active | 2.9 | – | – | 216.075 | Not Active | – | – | 87.65 | – | 59.4 | 56.2 | 74.8 | – | – | – | 4.00 | – | – | – |
| CCCC(=O)O[C@H]1CC[C@@]2(C)C(=CC[C@@H]3[C@@H]2CC[C@]2(C)C(C(=O)Cn4cncn4)=CC[C@@H]32)C1 | Not Active | 2.71 | – | Not Active | 138.9 | Not Active | – | – | 81.3 | – | 25.6 | 9.2 | 15.6 | – | – | – | – | – | – | – |
| C[C@]12CC[C@H](O)CC1=CC[C@@H]1[C@@H]2CC[C@]2(C)C(C(=O)Cn3cncn3)=CC[C@@H]12 | Not Active | 3.05 | – | Not Active | 163.33 | Not Active | – | – | 89 | – | 62.1 | 61.3 | 88.9 | – | – | – | – | – | – | – |
| C[C@]12CC[C@H](OC(=O)C3CCC3)CC1=CC[C@@H]1[C@@H]2CC[C@]2(C)C(C(=O)Cn3cncn3)=CC[C@@H]12 | Not Active | 2.14 | inactive | Not Active | 130 | Not Active | inactive | inactive | 100 | – | – | – | – | – | – | – | – | – | – | – |
| CCC(=O)O[C@H]1CC[C@@]2(C)C(=CC[C@@H]3[C@@H]2CC[C@]2(C)C(C(=O)Cn4cncn4)=CC[C@@H]32)C1 | – | 2.79 | – | Not Active | 157.08 | Not Active | inactive | – | 89.55 | 7.06 | 5.9 | – | 8.8 | – | – | – | – | – | – | – |
| C[C@]12CC[C@H](OC(=O)C3CCCCC3)CC1=CC[C@@H]1[C@@H]2CC[C@]2(C)C(C(=O)Cn3cncn3)=CC[C@@H]12 | Not Active | 3 | inactive | Not Active | 150 | Not Active | inactive | inactive | 88 | – | – | – | – | – | – | – | – | – | – | – |
| C[C@]12CC[C@H]3[C@@H](CCC4=CC(=O)CC[C@@]43C)[C@@H]1CC[C@@H]2O [TESTOSTERONE] | – | – | – | – | – | – | – | – | – | – | – | – | – | – | – | – | – | 200.6 | 5.65 | 98 |
| CC(=O)N1CCN(c2ccc(OCC3COC(Cn4ccnc4)(c4ccc(Cl)cc4Cl)O3)cc2)CC1 (stereo not given) [KETOCONAZOLE] | – | – | – | – | – | – | – | – | – | – | 95.2 | 88.5 | 73.4 | – | – | – | – | – | – | – |
